Source: BindingDB's records for doi:10.1021/jm00399a033 (Schering-Plough, 1988)

Biological target: T1, Angiotensin-converting enzyme (Oryctolagus cuniculus, UniProt P12822)
T1 sequence (P12822 whole entry): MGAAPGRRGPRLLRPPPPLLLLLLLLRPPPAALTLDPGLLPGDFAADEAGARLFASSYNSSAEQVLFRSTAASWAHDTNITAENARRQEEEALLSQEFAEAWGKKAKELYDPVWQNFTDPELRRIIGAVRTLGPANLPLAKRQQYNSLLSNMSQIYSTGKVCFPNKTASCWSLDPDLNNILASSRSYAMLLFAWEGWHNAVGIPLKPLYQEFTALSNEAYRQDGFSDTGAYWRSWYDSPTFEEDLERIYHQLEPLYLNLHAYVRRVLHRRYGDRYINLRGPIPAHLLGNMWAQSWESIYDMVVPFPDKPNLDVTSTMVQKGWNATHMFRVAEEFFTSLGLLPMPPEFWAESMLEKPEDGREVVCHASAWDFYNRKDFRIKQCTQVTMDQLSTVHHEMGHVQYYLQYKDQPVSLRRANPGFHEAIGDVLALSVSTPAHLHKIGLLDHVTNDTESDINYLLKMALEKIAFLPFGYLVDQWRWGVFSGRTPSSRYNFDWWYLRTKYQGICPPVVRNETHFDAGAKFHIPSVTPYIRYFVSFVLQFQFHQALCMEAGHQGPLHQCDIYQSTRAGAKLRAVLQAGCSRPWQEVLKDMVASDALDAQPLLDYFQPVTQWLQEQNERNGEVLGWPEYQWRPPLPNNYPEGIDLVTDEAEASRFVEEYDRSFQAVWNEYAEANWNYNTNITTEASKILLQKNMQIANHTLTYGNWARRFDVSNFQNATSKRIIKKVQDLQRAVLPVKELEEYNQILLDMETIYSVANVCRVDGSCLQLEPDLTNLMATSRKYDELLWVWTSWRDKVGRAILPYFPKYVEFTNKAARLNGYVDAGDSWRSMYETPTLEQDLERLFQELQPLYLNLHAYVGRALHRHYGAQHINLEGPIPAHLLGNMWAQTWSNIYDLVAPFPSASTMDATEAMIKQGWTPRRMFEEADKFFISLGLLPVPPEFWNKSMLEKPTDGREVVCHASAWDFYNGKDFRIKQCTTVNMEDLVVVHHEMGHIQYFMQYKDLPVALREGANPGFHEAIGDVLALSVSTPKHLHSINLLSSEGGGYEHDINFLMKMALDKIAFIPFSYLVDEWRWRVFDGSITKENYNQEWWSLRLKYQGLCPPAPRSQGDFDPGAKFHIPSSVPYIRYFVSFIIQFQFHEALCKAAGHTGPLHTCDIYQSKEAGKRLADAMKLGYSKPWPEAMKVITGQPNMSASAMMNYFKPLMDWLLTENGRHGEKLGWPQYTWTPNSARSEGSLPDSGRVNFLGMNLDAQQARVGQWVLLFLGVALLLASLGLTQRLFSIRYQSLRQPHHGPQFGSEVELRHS
Test: In vitro inhibition of Angiotensin I converting enzyme with relative to captopril(=1)
Summary of the method: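 Crude ACE from rabbit lung acetone powder extracted in 50 mM potassium phosphate pH 8.3, spun 40000g. Final assay: 100 mM phosphate pH 8.3, 300 mM NaCl, 5 mM hippuryl-His-Leu; enzyme added last, 30 min at 37 °C, stopped with HCl. Hippuric acid extracted into EtOAc, dried, redissolved in water, read by absorbance.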

O=C(O)[C@@H]1CCCN1C(=O)CCS
IC50: 0.2 µM
